Measured values as given in ChEMBL document CHEMBL3877264, “Quinolidene-rhodanine conjugates: Facile synthesis and biological evaluation” (Eur J Med Chem, 2017).
Values after ≈ are worked out from the molar mass of the structure shown.

Experiments:
Type in all cases: functional
Aspergillus niger = test: Antifungal activity against Aspergillus niger NCIM 1196 by standard agar method
How it was run: (§1)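 MICs determined by standard agar method; DMSO as solvent control.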

[1] = system: Mycobacterium tuberculosis; test: Growth inhibition of Mycobacterium tuberculosis H37Ra ATCC 25177 at active stage measured after 8 days by XTT dye based two fold dilution method; details: H37Ra ATCC 25177, 192 h
How it was run: (§2)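 MTB H37Ra was grown in Dubos medium, then exposed in Mycobacterium pheli minimal medium (pH 6.6) to compounds dissolved in DMSO. The assay ended on day 8 (active) or day 12 (dormant). Viable cells were measured by XTT reduction menadione assay at 470 nm, blank-corrected, relative to vehicle control. Triplicates were expressed as mean ± SD. MIC came from dose-response curves.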

Pseudomonas fluorescens [2] = test: Growth inhibition of Pseudomonas fluorescens NCIM 2036 at 30 ug/ml measured after 8 hrs relative to control; details: NCIM 2036, 8 h, read-out: GI
How it was run: (§3)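 Bacteria grown in LB at 37 °C and 180 rpm to OD 1. Compounds added to wells, then 0.1% inoculum of 1 OD culture (620 nm). Growth read as OD at 620 nm after 8 h for gram-negative and after 12 h for gram-positive strains.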

Escherichia coli [3] = test: Growth inhibition of Escherichia coli NCIM 2688 at 3 ug/ml measured after 8 hrs relative to control; details: NCIM 2688, 8 h, read-out: GI; how it was run: as §3
[4] = system: Mycobacterium tuberculosis; test: Growth inhibition of Mycobacterium bovis BCG ATCC 35743 at dormant stage at 3 ug/ml measured after 12 days by nitrate reductase dye based two fold dilution method relative to control; details: BCG str. ATCC 35743, 288 h, read-out: GI
How it was run: (§4)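 M. bovis BCG was grown in Dubos medium and assayed in Mycobacterium pheli minimal medium (pH 6.6), with compounds from DMSO stocks. Incubation lasted 8 days for active and 12 days for dormant cultures. Viability was read by nitrate reductase at 540 nm against cell-free blanks, with vehicle set as 100% growth. Primary screen was at 30, 10 and 3 µg/ml, in triplicate, mean ± SD. MIC was taken from dose-response curves.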

[5] = Antifungal activity against Cryptococcus neoformans NCIM 576 by standard agar method; how it was run: as §1
[6] = system: Mycobacterium tuberculosis; test: Growth inhibition of Mycobacterium bovis BCG ATCC 35743 at dormant stage at 30 ug/ml measured after 12 days by nitrate reductase dye based two fold dilution method relative to control; details: BCG str. ATCC 35743, 288 h, read-out: GI; how it was run: as §4
Escherichia coli [7] = test: Growth inhibition of Escherichia coli NCIM 2688 at 10 ug/ml measured after 8 hrs relative to control; details: NCIM 2688, 8 h, read-out: GI; how it was run: as §3
Pseudomonas fluorescens [8] = test: Antibacterial activity against Pseudomonas fluorescens NCIM 2036 measured after 8 hrs; details: NCIM 2036, 8 h; how it was run: as §3
Candida albicans = test: Antifungal activity against Candida albicans NCIM 3471 by standard agar method; how it was run: as §1
Pseudomonas fluorescens [9] = test: Growth inhibition of Pseudomonas fluorescens NCIM 2036 at 3 ug/ml measured after 8 hrs relative to control; details: NCIM 2036, 8 h, read-out: GI; how it was run: as §3
Staphylococcus aureus [10] = test: Growth inhibition of Staphylococcus aureus NCIM 2010 at 10 ug/ml measured after 12 hrs relative to control; details: NCIM 2010, 12 h, read-out: GI; how it was run: as §3
Aspergillus flavus = test: Antifungal activity against Aspergillus flavus NCIM 539 by standard agar method; how it was run: as §1
Escherichia coli [11] = test: Growth inhibition of Escherichia coli NCIM 2688 at 30 ug/ml measured after 8 hrs relative to control; details: NCIM 2688, 8 h, read-out: GI; how it was run: as §3
Pseudomonas fluorescens [12] = test: Growth inhibition of Pseudomonas fluorescens NCIM 2036 at 10 ug/ml measured after 8 hrs relative to control; details: NCIM 2036, 8 h, read-out: GI; how it was run: as §3
Bacillus subtilis [13] = test: Growth inhibition of Bacillus subtilis NCIM 2079 at 10 ug/ml measured after 12 hrs relative to control; details: NCIM 2079, 12 h, read-out: GI; how it was run: as §3
[14] = system: Mycobacterium tuberculosis; test: Growth inhibition of Mycobacterium bovis BCG ATCC 35743 at dormant stage at 10 ug/ml measured after 12 days by nitrate reductase dye based two fold dilution method relative to control; details: BCG str. ATCC 35743, 288 h, read-out: GI; how it was run: as §4
[15] = system: Mycobacterium tuberculosis; test: Growth inhibition of Mycobacterium bovis BCG ATCC 35743 at dormant stage measured after 12 days by nitrate reductase dye based two fold dilution method; details: BCG str. ATCC 35743, 288 h; how it was run: as §4
Bacillus subtilis [16] = test: Antibacterial activity against Bacillus subtilis NCIM 2079 measured after 12 hrs; details: NCIM 2079, 12 h; how it was run: as §3
[17] = Antifungal activity against Fusarium oxysporum NCIM 1332 by standard agar method; how it was run: as §1
Escherichia coli [18] = test: Antibacterial activity against Escherichia coli NCIM 2688 measured after 8 hrs; details: NCIM 2688, 8 h; how it was run: as §3
Bacillus subtilis [19] = test: Growth inhibition of Bacillus subtilis NCIM 2079 at 30 ug/ml measured after 12 hrs relative to control; details: NCIM 2079, 12 h, read-out: GI; how it was run: as §3
Staphylococcus aureus [20] = test: Growth inhibition of Staphylococcus aureus NCIM 2010 at 3 ug/ml measured after 12 hrs relative to control; details: NCIM 2010, 12 h, read-out: GI; how it was run: as §3
Staphylococcus aureus [21] = test: Growth inhibition of Staphylococcus aureus NCIM 2010 at 30 ug/ml measured after 12 hrs relative to control; details: NCIM 2010, 12 h, read-out: GI; how it was run: as §3
Staphylococcus aureus [22] = test: Antibacterial activity against of Staphylococcus aureus NCIM 2010 measured after 12 hrs; details: NCIM 2010, 12 h; how it was run: as §3
[23] = system: Mycobacterium tuberculosis; test: Growth inhibition of Mycobacterium bovis BCG ATCC 35743 at active stage measured after 8 days by nitrate reductase dye based two fold dilution method; details: BCG str. ATCC 35743, 192 h; how it was run: as §4
[24] = system: Mycobacterium tuberculosis; test: Growth inhibition of Mycobacterium tuberculosis H37Ra ATCC 25177 at dormant stage measured after 12 days by XTT dye based two fold dilution method; details: H37Ra ATCC 25177, 288 h; how it was run: as §2
Bacillus subtilis [25] = test: Growth inhibition of Bacillus subtilis NCIM 2079 at 3 ug/ml measured after 12 hrs relative to control; details: NCIM 2079, 12 h, read-out: GI; how it was run: as §3

Compound: CCOc1ccc2nc(Cl)c(/C=C3\SC(=S)N(CCC(=O)O)C3=O)cc2c1
- MIC (Aspergillus niger): 175 µg/mL (≈ 414 µM)
- IC50 [1]: > 30 µg/mL
- IC90 [1]: > 30 µg/mL
- inhibition of growth at 30 µg/mL (Pseudomonas fluorescens [2]): 7.19%
- inhibition of growth at 3 µg/mL (Escherichia coli [3]): 5.32%
- inhibition of growth at 3 µg/mL [4]: 21.5%
- MIC [5]: 175 µg/mL (≈ 414 µM)
- inhibition of growth at 30 µg/mL [6]: 32.5%
- inhibition of growth at 10 µg/mL (Escherichia coli [7]): 7.42%
- MIC (Pseudomonas fluorescens [8]): > 30 µg/mL
- MIC (Candida albicans): 200 µg/mL (≈ 473 µM)
- inhibition of growth at 3 µg/mL (Pseudomonas fluorescens [9]): -85%
- inhibition of growth at 10 µg/mL (Staphylococcus aureus [10]): -39.4%
- MIC (Aspergillus flavus): 100 µg/mL (≈ 236 µM)
- inhibition of growth at 30 µg/mL (Escherichia coli [11]): 14.8%
- inhibition of growth at 10 µg/mL (Pseudomonas fluorescens [12]): -40.5%
- inhibition of growth at 10 µg/mL (Bacillus subtilis [13]): -8.28%
- inhibition of growth at 10 µg/mL [14]: 33%
- IC50 [15]: > 30 µg/mL
- IC90 [15]: > 30 µg/mL
- MIC (Bacillus subtilis [16]): > 30 µg/mL
- MIC [17]: 125 µg/mL (≈ 296 µM)
- MIC (Escherichia coli [18]): > 30 µg/mL
- inhibition of growth at 30 µg/mL (Bacillus subtilis [19]): -4.16%
- inhibition of growth at 3 µg/mL (Staphylococcus aureus [20]): -5.78%
- inhibition of growth at 30 µg/mL (Staphylococcus aureus [21]): -27.7%
- MIC (Staphylococcus aureus [22]): > 30 µg/mL
- IC50 [23]: > 30 µg/mL
- IC90 [23]: > 30 µg/mL
- IC50 [24]: > 30 µg/mL
- IC90 [24]: > 30 µg/mL
- inhibition of growth at 3 µg/mL (Bacillus subtilis [25]): -2.45%

Compound: Cc1cccc2cc(/C=C3\SC(=S)N(CCC(=O)O)C3=O)c(Cl)nc12
- MIC (Aspergillus niger): 75 µg/mL (≈ 191 µM)
- IC50 [1]: > 30 µg/mL
- IC90 [1]: > 30 µg/mL
- inhibition of growth at 30 µg/mL (Pseudomonas fluorescens [2]): 16%
- inhibition of growth at 3 µg/mL (Escherichia coli [3]): 8.12%
- inhibition of growth at 3 µg/mL [4]: 17.2%
- MIC [5]: 100 µg/mL (≈ 255 µM)
- inhibition of growth at 30 µg/mL [6]: 24.8%
- inhibition of growth at 10 µg/mL (Escherichia coli [7]): 4.27%
- MIC (Pseudomonas fluorescens [8]): > 30 µg/mL
- MIC (Candida albicans): 50 µg/mL (≈ 127 µM)
- inhibition of growth at 3 µg/mL (Pseudomonas fluorescens [9]): 4.57%
- inhibition of growth at 10 µg/mL (Staphylococcus aureus [10]): -19.7%
- MIC (Aspergillus flavus): 150 µg/mL (≈ 382 µM)
- inhibition of growth at 30 µg/mL (Escherichia coli [11]): 10.5%
- inhibition of growth at 10 µg/mL (Pseudomonas fluorescens [12]): -2.3%
- inhibition of growth at 10 µg/mL (Bacillus subtilis [13]): -5.28%
- inhibition of growth at 10 µg/mL [14]: 27.9%
- IC50 [15]: > 30 µg/mL
- IC90 [15]: > 30 µg/mL
- MIC (Bacillus subtilis [16]): > 30 µg/mL
- MIC [17]: 100 µg/mL (≈ 255 µM)
- MIC (Escherichia coli [18]): > 30 µg/mL
- inhibition of growth at 30 µg/mL (Bacillus subtilis [19]): -5.57%
- inhibition of growth at 3 µg/mL (Staphylococcus aureus [20]): -4.02%
- inhibition of growth at 30 µg/mL (Staphylococcus aureus [21]): -12.1%
- MIC (Staphylococcus aureus [22]): > 30 µg/mL
- IC50 [23]: > 30 µg/mL
- IC90 [23]: > 30 µg/mL
- IC50 [24]: > 30 µg/mL
- IC90 [24]: > 30 µg/mL
- inhibition of growth at 3 µg/mL (Bacillus subtilis [25]): -3.04%

Compound: COc1ccc2cc(/C=C3\SC(=S)N(CC(=O)O)C3=O)c(Cl)nc2c1
- MIC (Aspergillus niger): 150 µg/mL (≈ 380 µM)
- IC50 [1]: > 30 µg/mL
- IC90 [1]: > 30 µg/mL
- inhibition of growth at 30 µg/mL (Pseudomonas fluorescens [2]): 10.3%
- inhibition of growth at 3 µg/mL (Escherichia coli [3]): 2.49%
- inhibition of growth at 3 µg/mL [4]: -1.36%
- MIC [5]: 100 µg/mL (≈ 253 µM)
- inhibition of growth at 30 µg/mL [6]: 0.66%
- inhibition of growth at 10 µg/mL (Escherichia coli [7]): 7.54%
- MIC (Pseudomonas fluorescens [8]): > 30 µg/mL
- MIC (Candida albicans): 50 µg/mL (≈ 127 µM)
- inhibition of growth at 3 µg/mL (Pseudomonas fluorescens [9]): 4.92%
- inhibition of growth at 10 µg/mL (Staphylococcus aureus [10]): -11.3%
- MIC (Aspergillus flavus): 125 µg/mL (≈ 317 µM)
- inhibition of growth at 30 µg/mL (Escherichia coli [11]): -17.9%
- inhibition of growth at 10 µg/mL (Pseudomonas fluorescens [12]): -54.3%
- inhibition of growth at 10 µg/mL (Bacillus subtilis [13]): -0.0845%
- inhibition of growth at 10 µg/mL [14]: 33%
- IC50 [15]: > 30 µg/mL
- IC90 [15]: > 30 µg/mL
- MIC (Bacillus subtilis [16]): > 30 µg/mL
- MIC [17]: 75 µg/mL (≈ 190 µM)
- MIC (Escherichia coli [18]): > 30 µg/mL
- inhibition of growth at 30 µg/mL (Bacillus subtilis [19]): 6.8%
- inhibition of growth at 3 µg/mL (Staphylococcus aureus [20]): -13.7%
- inhibition of growth at 30 µg/mL (Staphylococcus aureus [21]): -17.7%
- MIC (Staphylococcus aureus [22]): > 30 µg/mL
- IC50 [23]: > 30 µg/mL
- IC90 [23]: > 30 µg/mL
- IC50 [24]: > 30 µg/mL
- IC90 [24]: > 30 µg/mL
- inhibition of growth at 3 µg/mL (Bacillus subtilis [25]): 2.79%
